Source: PubChem (The Scripps Research Institute Molecular Screening Center)
ZTA counter: counter-screen for EBNA-1 inhibitors: inhibitors of Epstein-Barr virus ZTA; inhibition, % at 11 µM; P03206; 320,000 compounds, 0.15% hits; ZTA-DNA binding, fluorescence polarization; AID 2234; in the data active = inhibition above about 33%
Target sequence (P03206 whole entry, looked up): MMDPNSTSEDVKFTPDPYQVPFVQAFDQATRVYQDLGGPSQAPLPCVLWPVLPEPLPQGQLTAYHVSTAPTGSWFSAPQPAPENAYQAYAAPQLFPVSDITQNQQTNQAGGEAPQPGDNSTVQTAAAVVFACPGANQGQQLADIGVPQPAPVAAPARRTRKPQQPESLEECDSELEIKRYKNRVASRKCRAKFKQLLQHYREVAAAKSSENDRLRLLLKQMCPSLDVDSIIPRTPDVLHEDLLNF
Fh CTSL1 inh: blocks F. hepatica cathepsin L1 in PFM18AAP counter-screen; recombinant F. hepatica cathepsin L1, Z-Leu-Arg-MCA fluorescence; inhibition, % at 5.96 µM; 300,000 compounds, 0.49% hits; AID 1906;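 active = inhibition above the mean of all tested compounds plus 3 SD, set per screening campaign, cut at about 17% in these data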;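 also: 0% = plate median of test compound wells and 100% = 1 µM Z-Phe-Ala-diazomethylketone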
NS3 helicase inh: blocks Hepatitis C virus NS3 helicase unwinding; NS3 helicase DNA unwinding, Cy5 molecular beacon fluorescence; inhibition, % at 10.9 µM; 290,000 compounds, 0.56% hits;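 active = inhibition above the mean of all tested compounds plus 3 SD, set per campaign, cut at about 35% in these data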;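 also: 0% = DMSO wells and 100% = thioflavine S control wells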
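System: NS3 helicase fragment of HCV / Schedule: 1 h at 25 °C / Control set: DMSO alone as 0% and 110 µM thioflavine S as 100% / Reagent: Cy5/quencher beacon DNA duplex and ATP to start / Technique: Cy5 fluorescence / Replication: singlicate / Evaluation: % inhibition of end-to-start signal ratio versus controls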
EBNA-1 inh: blocks EBNA-1 binding to DNA. EBNA-1 DNA binding, fluorescence polarization. inhibition, % at 14.8 µM. 300,000 compounds, 0.34% hits. AID 1950; in the data active = inhibition above about 28%
NS3 helicase cf: confirmation of Hepatitis C virus NS3 helicase inhibitors | NS3 helicase DNA unwinding, Cy5 molecular beacon fluorescence | shares compounds with NS3 helicase inh | 1,600 compounds, 31% hits | inhibition, % at 10.9 µM;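 active = inhibition above the mean of all tested compounds plus 3 SD, cutoff set per campaign, cut at about 36% in these data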
FID counter trip: intercalator displacement, NS3 helicase counter-screen | shares compounds with NS3 helicase inh | DNA fluorescent intercalator displacement, fluorescence | inhibition, % at 7.9 µM | 1,600 compounds, 4% hits; in the data active = inhibition above about 37%;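 also: 0% = vehicle and 100% = reference compound; higher means more displacement of ethidium bromide from the DNA hairpin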
FID counter DR: displaces fluorescent intercalator from DNA, HCV helicase counter-screen; shares compounds with NS3 helicase inh; fluorescent intercalator displacement from DNA, fluorescence; IC50, µM; 120 tested, under 10 active; AID 2172; call rule not given here
An asterisk follows results filed as active; · = no result shown; + = active, no number. In the library only some 1.4% were active in any assay of this set; here they are far more common.

SMILES	ZTA counter	Fh CTSL1 inh	NS3 helicase inh	EBNA-1 inh	NS3 helicase cf	FID counter trip	others
COc1ccc(CCNC(=O)CN2CCN(Cc3ccc(F)cc3)C2=O)cc1OC	20	1	-3	5	·	·
C=CCn1c(SCC(C)=O)nc2scc(-c3ccco3)c2c1=O	6	23*	39*	3	-1	4
CC(C)(C)NC(=O)C(c1ccccn1)N(C(=O)C1CSC(=O)C1)c1ccccc1F (centres undefined)	-12	-2	10	-7	·	·
COc1ccc(S(=O)(=O)N2CCN(CC(=O)Nc3cccc(OC)c3)CC2)cc1	2	2	-5	-7	·	·
C#CCOCCOCCOCCNc1nc(N2CCN(C(=O)CCCCCCCCCCNC(=O)Cn3cc(C[C@@H](C)O)nn3)CC2)nc(N2CCN(C(=O)CCCCCCCCCCNC(=O)[C@@H]([C@H](C)CC)n3cc(CCCCCN)nn3)CC2)n1	-7	0	·	-1	·	·
CCOc1ccc(C(=O)N/N=C/c2ccc(-c3ccc(S(=O)(=O)Nc4ncccn4)cc3)o2)cc1	7	6	10	5	·	·
COc1ccccc1/C=C/C1=NC(=C\C=C/c2ccccc2)/C(=O)O1	1	4	46*	9	61*	-27	FID counter DR=>79
CCCCC(NC(=O)Cc1c(C)c2cc3c4c(oc3cc2oc1=O)CCCC4)C(=O)O (centres undefined)	-7	0	40*	9	51*	-12
CCOc1cc(CNc2ccc(N(C)C)cc2)cc(Br)c1OCC(=O)NC(C)(C)C	+	-5	53*	+	16	-6
CC(C)(C)C(=O)C1=C(O)C(=O)N(Cc2ccccc2)C1c1ccccc1Cl (centres undefined)	-5	2	38*	5	15	-13
Cc1ccc(Cn2c(/C=C/c3ccco3)nc3ccccc32)cc1	-4	0	43*	13	-13	-1
COc1ccc(CNC(=O)[C@H](C)NC(=O)C2CCN(S(=O)(=O)c3ccc(F)cc3)CC2)cc1	3	0	2	3	·	·
Cc1ccc(NC(=O)CC2SC(=O)NC2=O)cc1 (centres undefined)	5	-1	47*	5	-9	16
O=C(c1ccc(S(=O)(=O)Cc2ccccc2F)c([N+](=O)[O-])c1)N1CCCCCC1	2	1	-4	2	·	·
CS(=O)(=O)NCCCNc1ccc(Cl)cc1[N+](=O)[O-]	-5	4	0	5	·	·
CCN(CC)c1ccc2nc3c4ccccc4c(=O)cc-3oc2c1	·	·	71*	·	101*	4
O=C(/C=C/c1ccccc1)NC1CCS(=O)(=O)C1 (centres undefined)	12	4	12	9	·	·
NS(=O)(=O)c1cc(C(=O)NC2CCSc3ccccc32)ccc1Cl (centres undefined)	7	3	84*	18	74*	2
O=C1CSC(=S)N1/N=C/c1ccc2c(c1)OCCO2	-8	2	21	-2	·	·
Cc1ccccc1N1CCN(CCN2C(=O)CC(=C3c4ccccc4-c4ccccc43)C2=O)CC1	-6	5	6	-10	·	·
Cn1c(N)c(C(=O)COC(=O)CSc2ccc3ccccc3c2)c(=O)n(C)c1=O	-21	-7	-3	-4	·	·
Cn1cccc1CC(=O)NNC(=O)Nc1cccc(Cl)c1	7	0	38*	-4	-15	25
CC1CCCN(Cc2nc(Cc3ccccc3Cl)no2)C1 (centres undefined)	-16	-2	7	7	·	·
CC1CCCC(NC(=O)COC(=O)c2cc(S(=O)(=O)N3CCCCC3)ccc2N2CCOCC2)C1C (centres undefined)	5	5	3	11	·	·
CCc1c(C)c2cc(Cl)c(O)c(CN(CC)CC)c2oc1=O	-9	3	49*	3	-12	1
SMILES	ZTA counter	Fh CTSL1 inh	NS3 helicase inh	EBNA-1 inh	NS3 helicase cf	FID counter trip	others
C(=Nc1cccc2c(N=Cc3ccco3)cccc12)c1ccco1	-4	12	37*	6	-15	20
CCc1cc2cc(C)ccc2nc1SCC(=O)NC1CCCC1	-11	13	55*	-3	1	-14
N#Cc1ccc(Oc2ccc(-c3cnc4ccccc4n3)cc2)cc1C#N	-14	4	-5	-9	·	·
COc1cccc(C2CC(=O)N3CN(c4ccccc4F)CSC3=C2C#N)c1 (centres undefined)	-6	8	14	-2	·	·
O=c1cc(O)nc(SCc2ccccc2)n1-c1ccc(F)cc1	-1	6	59*	2	-2	-22
Cc1ccccc1NC(=O)Cn1nc(C(=O)O)c2ccccc2c1=O	1	-4	0	-2	·	·
CCOC(=O)C1=C(C)NC(=O)NC1c1ccc(-c2ccc(F)cc2)o1 (centres undefined)	13	0	5	8	·	·
C=C(C)C1Cc2c(C)nn(-c3ccccn3)c2C1 (centres undefined)	10	-1	-1	8	·	·
O=S(=O)(c1ccc(S(=O)(=O)N(Cc2ccco2)Cc2ccccc2Cl)cc1)N1CCCC1	3	1	-5	0	·	·
Cc1csc(CN(C)C(=O)C2CCC(=O)N(Cc3ccc(Cl)cc3)C2)n1 (centres undefined)	9	-3	11	-4	·	·
O=C(c1ccc2nc(-c3ccco3)c(-c3ccco3)nc2c1)N1CCN(c2ccccc2)CC1	5	3	41*	-17	65*	-15	FID counter DR=>79
CCOc1cc(/C=C2\C(=N)N3N=C(CC)SC3=NC2=O)ccc1OCCOc1ccc(NC(C)=O)cc1	1	1	54*	-2	-19	-10
COC(=O)c1c(C(=O)OC)c(-c2ccccc2)n2c1CS(=O)C2 (centres undefined)	17	-4	9	-3	·	·
O=C(Nc1nc(-c2ccco2)c(-c2ccco2)s1)C1CCC1	13	0	58*	1	47*	19	FID counter DR=>79
COc1ccc(NC(=O)c2cc(S(=O)(=O)N3CCc4ccccc43)cn2C)c(OC)c1	-4	4	-31	-6	·	·
CCN(Cc1ccccc1)C(=O)COc1cc(=O)n(CC)c2ccccc12	-11	-1	-6	2	·	·
Cc1cccc(Nc2nnc(SC/C(O)=C(\C#N)c3nc4ccccc4[nH]3)s2)c1C	-2	5	48*	0	-9	-17
O=C(C1=C(O)C(=O)N(CCc2ccccc2)C1c1ccncc1)c1cc2ccccc2o1 (centres undefined)	-1	0	39*	-26	13	-28
Cc1ccc(C2=N/C(=C\c3cccnc3)C(=O)O2)cc1	20	1	0	6	·	·
CCOC(=O)c1c(C)n(-c2ccc(C)cc2)c2c(C(C(C)=O)C(=O)O)c(Br)c(O)c(O)c12 (centres undefined)	-15	7	8	0	·	·
CCOC(=O)C1=C(N)N2C(=O)C(C)SC2=C(C(=O)OCC)C1c1ccc(O)cc1 (centres undefined)	-1	2	39*	10	-27	-29
Cc1ccc(C)c(-c2nnc(NC(=O)Cc3ccc(F)cc3)o2)c1	0	11	42*	1	-13	1
Cc1cc(C)nc(OC(C(=O)O)C(OCc2ccccc2)(c2ccccc2)c2ccccc2)n1 (centres undefined)	8	7	37*	8	74*	-40
C/C=C(/C)C(=O)Nc1cccc(C2=NOC3(C2)C[C@@H](C(N)=O)N(C(=O)CC)C3)c1 (some centres undefined)	2	-6	·	-4	·	·
